SMILES strings stand for the structures. Some results are limits rather than exact numbers.

Sequence of G-protein coupled receptor 55 (Q9Y2T6 whole entry, looked up, stated change not applied, the tested form may be a part): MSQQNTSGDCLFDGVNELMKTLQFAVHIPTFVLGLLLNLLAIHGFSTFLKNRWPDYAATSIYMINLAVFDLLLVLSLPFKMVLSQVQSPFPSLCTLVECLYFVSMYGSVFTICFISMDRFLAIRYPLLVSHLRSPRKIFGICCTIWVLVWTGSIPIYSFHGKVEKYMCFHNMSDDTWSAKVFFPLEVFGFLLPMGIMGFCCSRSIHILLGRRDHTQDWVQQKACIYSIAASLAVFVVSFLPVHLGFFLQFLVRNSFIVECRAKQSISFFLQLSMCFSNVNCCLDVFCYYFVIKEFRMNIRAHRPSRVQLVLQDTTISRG

Test system in one experiment: not listed separately
Nature of the experiment: Antagonist activity at GRP55E (unknown origin) over-expressed with GFP-tagged beta-arr2 in human U2OS cells assessed as inhibition of LPI induced beta-arrestin recruitment preincubated for 30 mins by beta-arrestin recruitment assay. The experiment is classed as cell-based.
Details: not given
On the technique in general: Recruitment of arrestin is a read-out of receptor activation apart from second messengers.
The term IC50 denotes the concentration that gives 50% inhibition. For the compound `O=C(N1CCC(n2nc(-c3cccc(C(F)(F)F)c3)oc2=O)CC1)C1(c2ccccc2)CC1`, the 50% inhibitory concentration (IC50) was > 15000 nM.

As for `O=C(N1CCC(n2nc(-c3cccs3)oc2=O)CC1)C1(c2ccccc2)CC1`, the IC50 was > 15000 nM. As to `O=C(c1cccc2ccccc12)N1CCC(n2nc(-c3ccccc3)oc2=O)CC1`, the 50% inhibitory concentration (IC50) was > 15000 nM.

`O=C(N1CCC(n2nc(-c3ccco3)oc2=O)CC1)C1(c2ccccc2)CC1`: the concentration for half-maximal inhibition (IC50) is > 15000 nM.

For a further experiment, the target named is G-protein coupled receptor 55 (Homo sapiens, UniProt Q9Y2T6). Nature of the experiment: Antagonist activity at beta-galactosidase fragment-fused GRP55 (unknown origin) over-expressed with N-terminal deletion beta-galactosidase mutant-tagged beta-arr2 in […] cells assessed as inhibition of LPI induced beta-arrestin activity preincubated for 30 mins by PathHunter chemiluminescent complementation assay. The experiment is classed as cell-based. The following applies: cho-k1. The method in brief:
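Inhibition of LPI-induced β-arrestin activity was quantitated by chemiluminescence. Concentration-response curves were run in triplicate against 6 μM LPI, and IC50 was derived with 95% confidence intervals.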
As to `COc1ccc(C2(C(=O)N3CCC(n4nc(-c5ccccc5)oc4=O)CC3)CC2)cc1`, the IC50 entry is “ND(Insoluble)”. On to `COc1ccc(-c2nn(C3CCN(C(=O)C4(c5ccc(OC)cc5)CC4)CC3)c(=O)o2)cc1`, for which the IC50 result is “ND(Insoluble)”.

Regarding `O=C(N1CCC(n2nc(-c3ccc(C(F)(F)F)cc3)oc2=O)CC1)C1(c2ccccc2)CC1`, the half-inhibitory concentration (IC50) result is “ND(Insoluble)”.

Staying with this experiment, now noted: cho-k1; read-out: IC50.
As to `O=C(N1CCC(n2nc(-c3ccccc3)oc2=O)CC1)C1(c2ccc(Cl)cc2)CC1`, the IC50 was found to be 640 nM. As for `O=C(N1CCC(n2nc(-c3ccccc3)oc2=O)CC1)C1(c2ccccc2)CC1`, the IC50 worked out at 12000 nM. As to `O=C(N1CCC(n2nc(-c3ccccc3)oc2=O)CC1)C1(c2ccc(Cl)cc2Cl)CC1`, the IC50 was found to be 2500 nM. On to `O=C(N1CCC(n2nc(-c3cccnc3)oc2=O)CC1)C1(c2ccccc2)CC1`, for which the IC50 was 420 nM. Regarding `COc1ccc(-c2nn(C3CCN(C(=O)C4(c5ccccc5)CC4)CC3)c(=O)o2)cc1`, the IC50 came out at 7000 nM. As to `COc1ccc(C2(C(=O)N3CCC(n4nc(-c5ccc(C(F)(F)F)cc5)oc4=O)CC3)CC2)cc1`, the IC50 came to 1800 nM.

As to `Cc1ccc(C2(C(=O)N3CCC(n4nc(-c5ccccc5)oc4=O)CC3)CC2(C)C)cc1` (racemic), the IC50 amounted to 770 nM.

Test system in another experiment: not listed separately
The experiment is described as follows: Antagonist activity at HA-epitope tagged GRP55E expressed with GFP-tagged beta-arr2 in human U2OS cells assessed as LPI-stimulated redistribution of beta-arr2 preincubated for 15 mins by beta-arrestin translocation assay. Type of experiment: cell-based.
Details: not given
Turning to `Cc1cc(C)c2nc(-c3ccccn3)cc(C(=O)Nc3ccc(S(=O)(=O)Nc4onc(C)c4C)cc3)c2c1`, the half-inhibitory concentration (IC50) worked out at 220 nM. On the same count and under the same terms, the same measure for `Cc1ccc(C2(C(=O)N3CCC(n4nc(-c5ccccc5)oc4=O)CC3)CC2)cc1`: 1100 nM; for `Cc1nc(N2CCN(C(=O)c3ccco3)CC2)c2c3c(sc2n1)CCCC3`: 700 nM.

These data come from ChEMBL document CHEMBL3774327, “Design, synthesis, and analysis of antagonists of GPR55: Piperidine-substituted 1,3,4-oxadiazol-2-ones” (Bioorg Med Chem Lett, 2016).
